BindingDB's records for doi:10.1021/acs.jmedchem.8b01402 (University of Bristol, 2019)

Target: Transcriptional enhancer factor TEF-1 (Homo sapiens, UniProt P28347)
Assay: Inhibition of NL-tagged YAP (unknown origin) interaction with myc-tagged human TEAD1 preincubated for 1 hr followed by NL-tagged YAP addition by NanoGlo assay
Procedure, shortened: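 Myc-TEAD1 from transfected HeLa lysate was captured with anti-myc antibody on protein-G-coated 96-well plates. Wells were pretreated with compound in PBS for 1 h at 4 °C, then co-incubated with lysate from HeLa cells expressing YAP–nanoluciferase. After four PBS washes, bound YAP–NL was read with NanoGlo.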

Sequence of Transcriptional enhancer factor TEF-1 (P28347 whole entry): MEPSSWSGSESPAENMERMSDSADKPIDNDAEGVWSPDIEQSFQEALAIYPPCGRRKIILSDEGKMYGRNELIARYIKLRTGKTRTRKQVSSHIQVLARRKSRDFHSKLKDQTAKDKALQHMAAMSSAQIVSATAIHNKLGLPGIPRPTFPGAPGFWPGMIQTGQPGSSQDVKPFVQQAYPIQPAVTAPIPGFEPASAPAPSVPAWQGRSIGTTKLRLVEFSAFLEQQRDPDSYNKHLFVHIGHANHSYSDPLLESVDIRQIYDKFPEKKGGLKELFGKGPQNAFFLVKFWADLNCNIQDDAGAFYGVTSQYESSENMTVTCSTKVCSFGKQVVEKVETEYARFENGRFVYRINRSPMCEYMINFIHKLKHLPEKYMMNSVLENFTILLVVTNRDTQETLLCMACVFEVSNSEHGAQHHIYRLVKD

IC50: 48 µM
Structure (SMILES): Cc1ccc2c(c1)c1c3n2CCN(C[C@H](O)CN2CCN(C(=O)c4ccco4)CC2)[C@@H]3CCC1
